Source: PubChem
KCNQ1 pot: potentiators or activators of human KCNQ1 potassium channel | P51787 | CHO-K1 KCNQ1, thallium flux FluxOR fluorescence; active compounds read high | B-score at 10 µM | 310,000 compounds, 0.35% hits;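 active = fluorescence ratio B-score, a plate-corrected score, at least three library SD, with initial intensity B-score within 5 SD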
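assay system = KCNQ1-transfected CHO-K1 cells | medium = assay buffer with matched DMSO | probe or stimulus = depolarizing K+/Tl+ stimulus, K2SO4 and Tl2SO4 each 12.5 mM in 5x stock | dosing = single dose | incubation = dye 90 min, compound 20 min, room temperature | detection = kinetic FluxOR fluorescence, 10 s baseline plus 110 s post-stimulus | evaluation = ratio B score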
hERG rescue: compounds protecting human hERG from proarrhythmic drug block. 310,000 compounds, 0.51% hits. AID 1511. activation (rescue from dofetilide block), less the hit threshold, % at 10 µM. CHO-hERG, FluxOR thallium flux, dofetilide IC70 present. Q12809;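 active = activation above the mean of controls blocked by dofetilide plus 5 SD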;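 also: thallium influx through hERG after potassium depolarization seen as dye fluorescence rise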
KCC2 mod: modulates chloride dependent transport by human KCC2; Q9H2X9; KCC2 cells, thallium flux FluoZin-2 fluorescence; B-score of Tl+ flux slope (higher = more flux/activation; lower = inhibition) at 10 µM; 190,000 compounds, 2.2% hits; AID 1456;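 active = thallium flux slope and its plate-corrected score both differing from the plate sample mean at a set confidence after two filtering rounds, in either direction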;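 also: slope of fluorescence scaled to starting intensity during 10 to 20 s after thallium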
KCNQ1 block: blocks the human KCNQ1 potassium channel. P51787. CHO-K1 KCNQ1, FluxOR thallium flux fluorescence; active compounds read high. B-score at 10 µM. 310,000 compounds, 1.3% hits. AID 2642;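 active = compounds whose thallium flux B-score, printed positive for inhibition, exceeds three library SD while starting fluorescence stays within three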;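 also: channel opened by potassium depolarization with thallium stimulus after 20 min compound exposure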
KCNK9 inh: blocks the human KCNK9 two-pore domain potassium channel; HEK293 KCNK9, FluxOR thallium flux fluorescence; active compounds read low; B-score at 10 µM; Q9NPC2; 310,000 compounds, 1.2% hits;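 active = ratio B-score over 3 SD below the library mean, with starting fluorescence within 5 SD of its mean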;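 also: negative B-score means less thallium flux so channel inhibition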
KCNK3 block: human KCNK3 channel inhibition, primary screen. O14649. CHO-KCNK3 thallium flux, FluxOR fluorescence; active compounds read low. B-score at 10 µM. 340,000 compounds, 0.84% hits. AID 602410;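 active = B-score under library mean minus 4 SD, starting fluorescence ratio at most library mean plus 5 SD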;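 also: more negative B-score means stronger inhibition of thallium flux through KCNK3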
KCNQ1 block val: human KCNQ1 channel inhibition, validation assay; shares compounds with KCNQ1 block; KCNQ1 cell line, FluxOR thallium flux fluorescence; inhibition, % at 10 µM; 1,600 compounds, 93% hits; AID 588353;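 active = primary screen active, with duplicate mean exceeding buffer control mean plus 3 SD of buffer wells, cut at about 28% in these data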;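 also: 0% = buffer control ratio and 100% = XE991 inhibitor control ratio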
CHO Tl flux: KCNQ1 inhibitor counter-screen hit in parental CHO cells; AID 588366; 1,600 compounds, 21% hits; parental CHO-K1, FluxOR thallium flux fluorescence ratio; active compounds read low; zero means no signal rise above baseline; shares compounds with KCNQ1 block; fluorescence ratio (Tl flux) at 10 µM;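 active = mean of duplicate thallium-flux fluorescence ratios in parental host cells more than 5 SD below the buffer control mean, cut at about 0.38 in these data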;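 also: ratio is peak minus minimum fluorescence divided by baseline fluorescence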
KCNQ1 APC inh: blocks human KCNQ1 current in automated patch clamp; shares compounds with KCNQ1 block; KCNQ1-CHO cells; calls only at 10 µM; 490 compounds, 20% hits; AID 624120;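 active = KCNQ1 current drop exceeding 3 SD of negative control wells, seen in both duplicate runs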;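 also: steady state current during a 2 s step from -80 to +40 mV; negative values mean current inhibition and positive values mean potentiation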
KCNQ2 spec: selectivity of KCNQ1 inhibitors: inhibition of rat KCNQ2 channel | shares compounds with KCNQ1 block | 1,600 compounds, 71% hits | KCNQ2 cells, FluxOR thallium flux fluorescence | inhibition, % at 10 µM | AID 651746;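 active = mean percent inhibition of the KCNQ2 thallium signal more than 5 SD above the buffer-only control wells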;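 also: KCNQ2 expressed in CHO cells; 0% = buffer control wells and 100% = XE-991 inhibitor control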
KCNQ1-KCNE1 inh: KCNQ1 inhibitor that also blocks human KCNQ1/KCNE1 channel | shares compounds with KCNQ1 block | KCNQ1/KCNE1 cells, FluxOR thallium flux fluorescence | inhibition, % at 10 µM | 1,600 compounds, 77% hits | AID 652147;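 active = mean percent inhibition of duplicate wells above the buffer-only control mean plus 3 SD of those controls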;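 also: 0% = buffer only wells and 100% = XE-991 inhibitor control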
Target sequence (P51787 whole entry, looked up): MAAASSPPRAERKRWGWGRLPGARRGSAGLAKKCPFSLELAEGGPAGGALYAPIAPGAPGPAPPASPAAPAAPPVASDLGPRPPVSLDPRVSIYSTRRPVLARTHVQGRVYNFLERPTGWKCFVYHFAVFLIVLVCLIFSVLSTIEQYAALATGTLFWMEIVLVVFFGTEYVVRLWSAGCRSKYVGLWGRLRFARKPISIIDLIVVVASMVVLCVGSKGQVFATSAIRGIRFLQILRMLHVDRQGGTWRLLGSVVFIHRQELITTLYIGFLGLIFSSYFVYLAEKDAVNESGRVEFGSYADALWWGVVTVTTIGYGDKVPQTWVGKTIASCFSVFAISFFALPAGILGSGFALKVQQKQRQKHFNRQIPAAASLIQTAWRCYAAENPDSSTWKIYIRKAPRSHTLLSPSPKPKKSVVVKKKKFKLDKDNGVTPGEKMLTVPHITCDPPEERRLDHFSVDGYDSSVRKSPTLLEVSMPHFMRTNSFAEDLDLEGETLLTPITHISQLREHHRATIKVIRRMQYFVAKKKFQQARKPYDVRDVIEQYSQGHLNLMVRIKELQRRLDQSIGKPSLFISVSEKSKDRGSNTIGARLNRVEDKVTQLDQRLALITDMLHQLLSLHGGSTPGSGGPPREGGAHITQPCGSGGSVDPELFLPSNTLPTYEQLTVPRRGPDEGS
KCNK9 inh conf: confirmation of human KCNK9 potassium channel inhibitors | shares compounds with KCNK9 inh | HEK293 KCNK9 cells, FluxOR thallium flux fluorescence | inhibition, % at 10 µM | 4,900 compounds, 43% hits | AID 492992;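 active = thallium signal inhibited by more than 5 SD of the compound-free buffer control wells, on both duplicate plates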;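 also: 0% = assay buffer control wells without compound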
Kir2-1 spec: tests whether KCNK9 modulators also affect mouse Kir2.1; shares compounds with KCNK9 inh; Kir2.1 cells, FluxOR thallium flux fluorescence; inhibition, % at 10 µM; 4,900 compounds, 4% hits;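 active = thallium signal drop more than 5 SD beyond the mean of the no-compound control wells, seen in both duplicate plates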;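 also: signal is fluorescence rise after thallium addition divided by baseline fluorescence; plate controls were assay buffer only for no effect and full block by chlorpromazine control for full effect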
KCNK9 uninduced: non-induced cell nonspecific activity of KCNK9 modulators; inhibition, % at 10 µM; 4,900 compounds, 40% hits; non-induced KCNK9-HEK293, FluxOR thallium flux; shares compounds with KCNK9 inh;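 active = thallium signal drop beyond 5 SD of the untreated control mean, on both duplicate plates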;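 also: plate controls were buffer only IC0 wells for no effect and SID17386958 at its maximal inhibitory level for full effect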
KCNK3 confirm: confirmation of human KCNK3 two-pore domain potassium channel inhibitors; 2,400 compounds, 99% hits; CHO-KCNK3 thallium flux, FluxOR fluorescence; 0% buffer, 100% carvedilol maximal block; AID 651638; ratio percent of control, % at 10 µM; shares compounds with KCNK3 block;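 active = ratio percent of control, averaged over triplicates, above buffer control mean plus 5 SD, cut at about 64% in these data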;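 also: ratio is the fluorescence rise from min to max over baseline after thallium stimulus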
KCNK3 noninduced: KCNK3 inhibitor counter-screen hit in non-induced cells; shares compounds with KCNK3 block; non-induced KCNK3 parental cells, FluxOR thallium flux; active compounds read low; thallium flux ratio (lower = more inhibition) at 10 µM; 2,400 compounds, 40% hits; AID 651747;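 active = thallium flux ratio, averaged over three wells, more than 5 SD below the buffer control mean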;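 also: host cells are CHO cells without KCNK3 induction; ratio is peak minus trough fluorescence over baseline then normalized to buffer controls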
The depositor's hits bear a star; i = inactive; . = no result shown; + = active, no number. Rows were chosen to be rich in hits. Some 4.1% of all compounds tested hit in one or more screens of this group.

SMILES | KCNQ1 pot | hERG rescue | KCC2 mod | KCNQ1 block | KCNK9 inh | KCNK3 block | KCNQ1 block val | CHO Tl flux | KCNQ1 APC inh | KCNQ2 spec | KCNQ1-KCNE1 inh | KCNK9 inh conf | Kir2-1 spec | KCNK9 uninduced | KCNK3 confirm | KCNK3 noninduced
O=C(CNCc1ccccc1Cl)Nc1ccccc1N1CCCCC1 | i | -35.4 | . | 7* | i | -8.95* | 96.0* | 0.404 | + | 115.0%* | 109.0%* | . | . | . | 113.7* | 0.151*
COc1cccc(-c2nc(NC3CCCC3)c3ccccc3n2)c1O | i | -8.2 | . | 9* | i | -12.9* | 140.0* | 0.322* | . | 126.3%* | 98.0%* | . | . | . | 133.3* | i
COC(=O)c1cc(NC(=O)C2(S(=O)(=O)c3ccc(Cl)cc3)CC2)cc(C(=O)OC)c1 | i | -9.0 | -1.67 | i | i | i | . | . | . | . | . | . | . | . | . | .
CCOC(=O)c1c(NC(=O)CSc2nnc(-c3cccnc3)o2)sc2c1CCC2 | i | -2.5 | 1.58 | i | i | i | . | . | . | . | . | . | . | . | . | .
CCC1CCCCN1c1cc(C)nc2cc(-c3cccc(C)c3)nn12 (stereo not drawn) | i | -10.9 | -0.883 | 8* | i | -12.9* | 111.5* | 0.438 | i | 103.3%* | 83.0%* | . | . | . | 113.7* | 0.153*
Cc1cc(C)cc(OCC(O)CN2CCC(CN3C(=O)c4cccc5cccc(c45)C3=O)CC2)c1 (stereo not drawn) | i | -36.2 | . | 9* | i | -9.54* | 128.5* | 0.384 | i | 99.0%* | 138.5%* | i | i | i | 110.7* | i
COc1ccc(NC(=O)c2ccccc2OCc2ccc(F)cc2)c(OC)c1 | i | -10.6 | . | 8* | -12.1* | -10.9* | 75.5* | 0.448 | . | 84.7%* | 108.0%* | 72.5%* | i | 32.5%* | 108.3* | i
CN(CC(=O)Nc1ccccc1-c1ccccc1)Cc1ccccc1Cl | i | -5.8 | 0.438 | 8* | -15.9* | -9.63* | 75.5* | 0.381 | . | 98.3%* | 122.5%* | 63.0%* | 55.0%* | 45.5%* | 120.3* | 0.134*
COc1ccc(N2CC(C(=O)Nc3cccnc3)CC2=O)cc1 (stereo not drawn) | i | -1.3 | . | i | i | i | . | . | . | . | . | . | . | . | . | .
Cc1sc(NC(=O)c2ccccc2)c(C(=O)c2ccccc2)c1C | i | -9.7 | 1.42 | i | i | i | . | . | . | . | . | i | i | i | . | .
Cc1ccc(CSCCNC(=O)c2ccc(Cl)c(S(=O)(=O)N3CCOCC3)c2)cc1 | i | -14.8 | -2.3 | i | i | i | . | . | . | . | . | i | i | i | . | .
Cc1cc(OCC(=O)Nc2ccccc2N2CCCC2)ccc1C(C)C | i | -12.9 | . | 9* | i | -9* | 72.5* | 0.511 | . | 82.3%* | 99.5%* | . | . | . | 111.7* | i
